Test results from publication PMC2810120 (Chemical biology & drug design, 2009).
Non-standard residues stand in square brackets, D forms with d. Residues, ends and D or L forms follow the SMILES beside them. *: point of attachment. pS = N[C@@H](COP(=O)(O)O)C(=O)O; pNA = O=[N+]([O-])c1ccc(N*)cc1

Tests used:
[1] = biological target: human Pin1 (human) (UniProt Q13526); experiment: NMR titration
[2] = Plasma stability assay; format: in vitro ADME; settings: rat plasma, 37 °C, 20 μM, after 30 min
Outline: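 Test compound at 20 μM final is incubated in fresh rat plasma at 37 °C. Samples are stopped at 0, 30 and 60 min with two volumes of methanol containing internal standard, then protein is precipitated and samples centrifuged for LC-MS. % parent remaining is taken against the 0 min sample from peak-area ratios to the internal standard. Run in duplicate with a plasma-labile positive control.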

[3] = Parallel artificial membrane permeation assay; format: in vitro ADME; settings: 100 μM compound, pH 7.2, acceptor concentration after 8 h
Outline: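 Lipid-impregnated hydrophobic filter (lipid applied in chloroform, solvent fully evaporated) separates donor from acceptor wells of phosphate buffer pH 7.2. Test compound is added at 100 μM to the donor side, with stock DMSO <5%. A membrane-free equilibrium well is run in parallel. Acceptor and equilibrium concentrations are measured by LC-MS AUC. % flux is the acceptor concentration after 8 h relative to the membrane-free reference well.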

UniProt Q13526, sequence (Q13526 whole entry): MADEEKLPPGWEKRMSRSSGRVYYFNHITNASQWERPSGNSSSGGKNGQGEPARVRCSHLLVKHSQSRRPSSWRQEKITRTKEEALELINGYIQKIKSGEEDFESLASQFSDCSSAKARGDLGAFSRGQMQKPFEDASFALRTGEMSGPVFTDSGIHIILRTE

Molecule | Kd [1] | plasma stability [2] | PAMPA FLUX (%) [3]
Pintide (peptide) | 323 µM |  | 
N=C(N)NCCC[C@H](NC(=O)[C@@H]1CCCN1C(=O)[C@H](COP(=O)(O)O)NC(=O)[C@H](Cc1ccc(O)cc1)NC(=O)[C@H](Cc1ccccc1)NC(=O)[C@@H](N)Cc1c[nH]c2ccccc12)C(=O)Nc1ccc([N+](=O)[O-])cc1 [Pintide] (H-WFY[pS]PR-pNA; N-terminus and C-terminus assumed) |  | rapidly degraded | 14%
